Experiment [1] addresses Cannabinoid receptor 2 (Homo sapiens) (UniProt P34972). The experiment is described as follows: Percent inhibition of specific binding of [3H]WIN-55212-2 towards human cannabinoid receptor 2 from Chinese hamster ovary cell membranes at the concentration of 10 uM. The method in brief:
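Membranes (40 μg) from human CB2-transfected CHO cells (Ham's F12, 10% FBS, G418) were incubated with 1 nM [3H]-WIN 55,212-2 for 1 h at 30 °C in 50 mM Tris-HCl/MgCl2/EDTA, pH 7.4, with 50 μM PMSF. Bound radioligand was collected on 0.5% PEI-pretreated GF/B filters and counted by liquid scintillation.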

The target of experiment [2] is Cannabinoid receptor 1 (Homo sapiens) (UniProt P21554). The experiment is described as follows: Percent inhibition of specific binding of [3H]CP-55940 towards human cannabinoid receptor 1 from Chinese hamster ovary cell membranes at the concentration of 10 uM. The method in brief: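 Membranes (40 μg) from CHO cells stably expressing human CB1 (grown in Ham's F12, 10% FBS, G418) were incubated with 1 nM [3H]-CP55,940 for 1 h at 30 °C in 50 mM Tris-HCl with MgCl2 and EDTA, pH 7.4, plus 50 μM PMSF. Nonspecific binding was defined with 10 μM HU-210. Filtration was on PEI-treated GF/B filters, followed by scintillation counting.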

For experiment [3], the species on record is Rattus norvegicus. The experiment is described as follows: Percent inhibition of AEA (N-arachidonoylethanolamine) metabolism in rat brain homogenates using [3H]anandamide as the labeled substrate. It counts as functional. On the set-up: concentration or dose not given beside the values. The note with it: dose or concentration not given here. A digest of the protocol:
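Rat brain membranes with test compound or ethanol carrier and [3H]-AEA (2 μM final) in 10 mM Tris-HCl, 1 mM EDTA, 1% w/v fatty-acid-free BSA, pH 7.6, for 10 min at 37 °C. Ice plus chloroform/methanol (1:1) stopped the reaction, and the methanol/buffer phase was counted with quench correction. Blanks used water in place of homogenate. Values come from at least three experiments.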

Experiment [4] is filed under the species Rattus norvegicus. The experiment in a line: Tested for percent inhibition of AEA (N-arachidonoylethanolamine) metabolism in rat brain homogenates using [3H]anandamide as the labeled substrate at 100 uM. It counts as functional.
Experiment [5] is filed under the species Rattus norvegicus. The experiment in a line: Inhibition of AEA (N-arachidonoylethanolamine) metabolism using rat brain homogenates at pH 6 using [3H]-anandamide as the labeled substrate. It counts as functional. The note with it: dose or concentration not given here. The method in brief:
(§1)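 Rat brain membranes (adult, minus cerebellum) were homogenized in 20 mM HEPES pH 7.0 with 1 mM MgCl2, washed, preincubated 15 min at 37 °C, and stored at -70 °C. Incubation was with [3H]-AEA (2 μM final) for 10 min at 37 °C at pH 6 or pH 9. Chloroform/methanol stopped the reaction, and [3H]-ethanolamine in the aqueous phase was counted. pI50 and maximal inhibition came from 3–5 experiments (three homogenate preparations) over 3–100 μM (seven concentrations).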

The species entered for experiment [6] is Rattus norvegicus. The experiment in a line: Inhibition of AEA (N-arachidonoylethanolamine) metabolism using rat brain homogenates at pH 9 using [3H]anandamide as the labeled substrate. The note with it: dose or concentration not given here. The format is functional. A digest of the protocol: as §1
The species named for experiment [7] is Rattus norvegicus. The experiment is described as follows: Inhibition of AEA (N-arachidonoylethanolamine) metabolism using rat brain homogenates at pH 6 and at the concentration of 50 uM using [3H]anandamide as the labeled substrate. It counts as functional.

Each structure is given as a SMILES string.

Chain of Cannabinoid receptor 2 (Homo sapiens) (P34972 whole entry): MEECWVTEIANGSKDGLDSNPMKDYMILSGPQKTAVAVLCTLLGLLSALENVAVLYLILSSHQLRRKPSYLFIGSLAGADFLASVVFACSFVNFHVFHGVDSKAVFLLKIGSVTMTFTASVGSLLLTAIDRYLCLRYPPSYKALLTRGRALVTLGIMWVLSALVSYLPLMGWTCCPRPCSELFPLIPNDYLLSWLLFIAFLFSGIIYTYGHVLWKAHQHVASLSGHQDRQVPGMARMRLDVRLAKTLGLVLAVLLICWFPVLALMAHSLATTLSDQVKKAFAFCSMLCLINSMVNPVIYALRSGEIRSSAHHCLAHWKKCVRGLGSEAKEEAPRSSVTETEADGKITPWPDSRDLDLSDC
Chain of Cannabinoid receptor 1 (Homo sapiens) (P21554 whole entry): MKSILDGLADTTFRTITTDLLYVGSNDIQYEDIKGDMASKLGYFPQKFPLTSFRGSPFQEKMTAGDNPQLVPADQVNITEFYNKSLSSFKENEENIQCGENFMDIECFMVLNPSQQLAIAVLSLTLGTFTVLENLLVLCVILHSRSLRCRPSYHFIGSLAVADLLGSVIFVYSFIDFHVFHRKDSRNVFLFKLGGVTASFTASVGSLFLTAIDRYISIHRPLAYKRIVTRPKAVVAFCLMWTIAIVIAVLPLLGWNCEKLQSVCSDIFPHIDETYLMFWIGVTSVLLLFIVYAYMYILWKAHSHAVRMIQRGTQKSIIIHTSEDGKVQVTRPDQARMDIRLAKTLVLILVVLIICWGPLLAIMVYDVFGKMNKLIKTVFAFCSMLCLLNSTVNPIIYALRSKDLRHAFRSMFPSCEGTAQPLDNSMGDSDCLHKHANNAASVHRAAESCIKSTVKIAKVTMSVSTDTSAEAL

By inhibition is commonly meant the change of the read-out against control, counted positive when it falls. For `C=CCNC(=O)CCCCCCCCCCCCCCC`, the results for the inhibition (in experiment [1]; in experiment [2]; in the experiment filed under Rattus norvegicus [3]) were 7.8%, 13.3% and 67%, respectively.
As to `CCCCCCCCCCCCCCCC(=O)NCCCl`, the inhibition came out at 13.5% in experiment [1], 25.2% in experiment [2] and 48% in the experiment filed under Rattus norvegicus [3].
Turning to `CCCCCCCCCCCCCCCC(=O)NC`, the inhibition turned out to be 2.5% in experiment [2] and 100% in the experiment listed under Rattus norvegicus [3].
`CCCCCCCCCCCCCCCC(=O)NOC`: the figures for the inhibition (in experiment [1]; in experiment [2]; in the experiment listed under Rattus norvegicus [3]) were 5.2%, 18.1% and 46%, respectively.
`CCCCCCCCCCCCCCCC(=O)Nc1ccccc1O`: the inhibition in experiment [1] was found to be 2.7%; in experiment [2] it was 10.8%; in the experiment filed under Rattus norvegicus [4] it was 53%.
As to `CCCCCCCCCCCCCCCC(=O)NCCCC`, the results for the inhibition (in experiment [1]; in experiment [2]; in the experiment listed under Rattus norvegicus [3]) were 12.9%, 19.6% and 24%, respectively.
The compound `CCCCCCCCCCCCCCCC(=O)NC1CCCCC1` displayed an inhibition in the experiment listed under Rattus norvegicus [4] of 11%.
Regarding `CCCCCCCCCCCCCCCC(N)=O`, the inhibition is 12.9% in experiment [1], 11.7% in experiment [2] and 51% in the experiment filed under Rattus norvegicus [3].
Regarding `CCCCCCCCCCCCCCCC(=O)NCC(C)C`, the inhibition in experiment [1] amounted to 8.9%; in experiment [2], 18.5%; in the experiment listed under Rattus norvegicus [3], 6%.
`CCCCCCCCCCCCCCCC(=O)NCCCCl`: the inhibition in experiment [1] worked out at 14.3%; in experiment [2] it was 30.6%; in the experiment listed under Rattus norvegicus [3], 27%.
For `CCCCCCCCCCCCCCCC(=O)NCCBr`, the figures for the inhibition (in experiment [1]; in experiment [2]; in the experiment filed under Rattus norvegicus [3]) were 15.1%, 35.8% and 41%, respectively.
In the case of `CCCCCCCCCCCCCCCC(=O)N1CCOCC1`, the inhibition in experiment [1] turned out to be 4.2%; in experiment [2], 15.5%; in the experiment filed under Rattus norvegicus [4] it was 6%.
As to `CCCCCCCCCCCCCCCC(=O)Nc1ccc(Cl)cc1`, the inhibition in experiment [1] was found to be 7.4%; in experiment [2], 11.1%; in the experiment listed under Rattus norvegicus [3] it was 11%.
Consider `CCCCCCCCCCCCCCCC(=O)NCCCO`, for which the inhibition in experiment [1] is 6.4%; in experiment [2], 15%; in the experiment filed under Rattus norvegicus [5], 45%; in the experiment listed under Rattus norvegicus [6] it was 81%; in the experiment listed under Rattus norvegicus [3], 61%.
For `CCCCCCCCCCCCCCCC(=O)NCC(=O)OC` the same measures were 4.1%, 7.3%, 75%, 100% and 100%.
Take `CCCCCCCCCCCCCCCC(=O)NC(C)(C)C`: the values for the inhibition (in experiment [1]; in experiment [2]; in the experiment filed under Rattus norvegicus [3]) were 2%, 24.6% and 0%, respectively.
As for `CCCCCCCCCCCCCCCC(=O)Nc1cccc(O)c1`, the inhibition in experiment [1] worked out at 3.9%; in experiment [2], 40.9%; in the experiment listed under Rattus norvegicus [4], 51%.
Turning to `CCCCCCCCCCCCCCCC(=O)NC(C)C`, the inhibition came out at 4% in the experiment listed under Rattus norvegicus [7], 39% in the experiment listed under Rattus norvegicus [6] and 61% in the experiment listed under Rattus norvegicus [3].
Turning to `CCCCCCCCCCCCCCCC(=O)Nc1ccccc1C`, the inhibition in experiment [1] worked out at 6.5%; in experiment [2], 4.9%; in the experiment listed under Rattus norvegicus [3], 31%.
Consider `CCCCCCCCCCCCCCCC(=O)NCCC`, for which the inhibition in experiment [1] worked out at 6.1%; in experiment [2], 14.4%; in the experiment listed under Rattus norvegicus [3] it was 49%.
For `CCCCCCCCCCCCCCCC(=O)NCCF`, the inhibition in experiment [1] is 3.9%; in experiment [2], 8.2%; in the experiment filed under Rattus norvegicus [4], 6%.
For the compound `CCCCCCCCCCCCCCCC(=O)NC(C)(C)CO`, the inhibition turned out to be 6.7% in experiment [1], 15.7% in experiment [2] and 0% in the experiment listed under Rattus norvegicus [3].
For `CCCCCCCCCCCCCCCC(=O)NC1CC1` the same measures were 16.3%, 12.8% and 57%.
`CCCCCCCCCCCCCCCC(=O)Nc1ccccc1`: the inhibition in experiment [1] came to 0.5%; in experiment [2] it was 2.8%; in the experiment filed under Rattus norvegicus [3] it was 18%.
Take `CCCCCCCCCCCCCCCC(=O)NC(c1ccccc1)c1ccccc1`: the inhibition in experiment [1] amounted to 1.1%; in experiment [2], 2.2%; in the experiment filed under Rattus norvegicus [4], 0%.
On to `CCCCCCCCCCCCCCCC(=O)Nc1ccc(C)cc1`, for which the inhibition in experiment [1] is 6.5%; in experiment [2] it was 2.8%; in the experiment listed under Rattus norvegicus [4] it was 0%.
In the case of `CCCCCCCCCCCCCCCC(=O)Nc1ccc2ccccc2c1`, the inhibition in experiment [1] turned out to be 0.1%; in experiment [2], 0.7%; in the experiment filed under Rattus norvegicus [3] it was 28%.
As for `CCCCCCCCCCCCCCCC(=O)NCCc1ccccc1`, the inhibition in experiment [1] was determined as 1.3%; in experiment [2] it was 22.8%; in the experiment filed under Rattus norvegicus [4], 19%.
With `CCCCCCCCCCCCCCCC(=O)NCC`, the inhibition is 10% in experiment [1], 2.8% in experiment [2] and 72% in the experiment listed under Rattus norvegicus [3].
On to `CCCCCCCCCCCCCCCC(=O)NCc1ccc(OC)cc1`, for which the inhibition in experiment [1] stood at 3.7%; in experiment [2], 25.4%; in the experiment filed under Rattus norvegicus [4], 29%.
Turning to `CCCCCCCCCCCCCCCC(=O)Nc1ccc(O)cc1`, the inhibition in experiment [1] came out at 5%; in experiment [2], 44.8%; in the experiment filed under Rattus norvegicus [4], 55%.
On to `CCCCCCCCCCCCCCCC(=O)NC1CCCC1`, for which the figures for the inhibition (in experiment [1]; in experiment [2]; in the experiment filed under Rattus norvegicus [4]) were 9.5%, 27.1% and 43%, respectively.
For `CCCCCCCCCCCCCCCC(=O)N(CC)CC` the same measures were 2.7%, 3.3% and 2%.
Turning to `CCCCCCCCCCCCCCCNC(=O)COC(C)=O`, the inhibition in experiment [1] turned out to be 6%; in experiment [2], 16%; in the experiment filed under Rattus norvegicus [3], 87%.
For the compound `CCCCCCCCCCCCCCCC(=O)NCCO`, the inhibition in the experiment filed under Rattus norvegicus [5] is 62%; in the experiment listed under Rattus norvegicus [6], 100%; in the experiment listed under Rattus norvegicus [3], 78%.
Take `CCCCCCCCCCCCCCCC(=O)N(C)C`: the inhibition in experiment [1] came out at 6.4%; in experiment [2], 0.3%; in the experiment listed under Rattus norvegicus [4], 30%.
For the compound `CCCCCCCCCCCCCCCC(=O)NCc1ccc(C)cc1`, the values for the inhibition (in experiment [1]; in experiment [2]; in the experiment listed under Rattus norvegicus [3]) were 0.7%, 4.8% and 100%, respectively.

(Values after ChEMBL document CHEMBL1136715, “Modifications of the ethanolamine head in N-palmitoylethanolamine: synthesis and evaluation of new agents interfering with the metabolism of anandamide” (J Med Chem, 2003).)
